The source made the active and inactive calls.
Key:
[1] = Acute toxicity measured in mice when administered intraperitoneally; format: organism-based; settings: mus sp., in vivo, ip
[2] = system: Rattus norvegicus; experiment: Anticonvulsant activity measured to prevent maximal electroshock seizure in rats when administered intraperitoneally; format: functional; settings: ip
In short: (§1)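 Male Sprague–Dawley rats (160–300 g) given compound ip as suspension in 0.5% methylcellulose (10 mL/kg), 30 min before electroshock; 150 mA via corneal electrodes for 0.2 s. Protection = abolition of hind-limb tonic extensor component. ED50 in mg/kg.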

[3] = system: Rattus norvegicus; experiment: (§2) Anticonvulsant activity was measured by the ability to prevent intraperitoneally; format: functional
In short: (§3)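 Pentylenetetrazole (90 mg/kg ip) given after ip pretreatment with test agent as suspension in 0.5% methylcellulose; controls received diluent. Animals observed 15 min; protection = absence of clonic seizures. ED50 in mg/kg.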

[4] = system: Mus musculus; experiment: Neurological deficit (Loss of coordination) was measured in the mice using rotarod test when administered intraperitoneally; format: functional; settings: ip
In short: (§4)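 Mice dosed ip, then placed on rotarod turning at 11 rpm; failure to stay on for at least 1 min scored as loss of coordination. ED50 in mg/kg.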

[5] = (§5) Acute toxicity of was measured in rat by ip administration when administered intraperitoneally; format: organism-based; settings: in vivo
[6] = system: Mus musculus; experiment: Anticonvulsant activity was measured by the ability to prevent maximal electroshock seizure in mice when administered intraperitoneally; format: functional; settings: ip
In short: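 Male ICR (Blue Spruce) mice, 19–22 g, dosed ip as suspension in 0.5% methylcellulose (10 mL/kg) 30 min prior to corneal electroshock, 50 mA for 0.2 s. Mice scored protected if hind-limb extensor phase was blocked; ED50 in mg/kg.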

[7] = system: Rattus norvegicus; experiment: Acute toxicity of was measured in rat by po administration when administered intraperitoneally; format: organism-based; settings: in vivo
[8] = organism: Rattus norvegicus; experiment: Peak time of anticonvulsant activity against MES was determined; format: functional
In short: (§6)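 Separate groups of rats dosed ip at approximate ED84 and challenged by maximal electroshock (150 mA, 0.2 s, corneal electrodes) at 0.5, 1, 2, 3 or >6 h after dosing; protection = hind-limb extensor blocked. Time of peak activity/duration in h.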

[9] = as §5; format: organism-based; settings: in vivo; remark: listed apart in the source
[10] = system: Rattus norvegicus; experiment: Anticonvulsant activity was measured by the ability to prevent maximal electroshock seizure in rat when administered intraperitoneally; format: functional; settings: ip; in short: as §1
[11] = system: Mus musculus; experiment: Neurological deficit was measured in the mice using rotarod test when administered intraperitoneally; format: functional; settings: ip; in short: as §4
[12] = system: Mus musculus; experiment: Anticonvulsant activity was measured by the ability to prevent matrazol induced threshold clonic seizures in mice when administered intraperitoneally; format: functional; settings: ip
In short: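 Mice were pretreated intraperitoneally 30 min before pentylenetetrazole (90 mg/kg ip). Compounds were given as a 0.5% methylcellulose suspension at 10 mL/kg; controls received diluent. Animals were watched for 15 min and counted protected if clonic seizures were prevented. The ED50 is the dose protecting half the animals.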

[13] = system: Mus musculus; experiment: Tolerance was tested in maximal electroshock seizures test in mice when administered intraperitoneally; Yes; format: functional, organism-based
[14] = organism: Rattus norvegicus; experiment: Peak time of anticonvulsant activity against MES was determined; 4-6; format: functional; in short: as §6
[15] = Acute toxicity of was measured in rat by ip administration of the compound; format: organism-based; settings: in vivo
[16] = system: Rattus norvegicus; experiment: Anticonvulsant activity was measured by the ability to prevent intraperitoneally; Inactive; format: functional, organism-based; in short: as §3
[17] = Acute toxicity of was measured in rat by po administration of the compound; format: organism-based; settings: in vivo
[18] = system: Mus musculus; experiment: Loss of righting reflex was measured in the mice when administered intraperitoneally; format: functional; settings: ip
[19] = system: Rattus norvegicus; experiment: Peak time of anticonvulsant activity against MES was determined ip; format: functional; in short: as §6
[20] = system: Mus musculus; experiment: as §2; format: functional; settings: ip; in short: as §3

Structure (SMILES) | LD50 [1] | ED50 [2] | ED50 ([3]; ip) | further results
O=C1NC(=O)/C(=C\c2cccc(C(F)(F)F)c2)N1 | 350 mg/kg | ~50 mg/kg | > 200 mg/kg | –
COc1ccc(OC)c(CC2NC(=O)NC2=O)c1 (centres undefined) | – | > 50 mg/kg | – | –
O=C1NC(=O)C(Cc2cccc(Cl)c2)N1 (centres undefined) | – | > 50 mg/kg | ~150 mg/kg | –
CN1C(=O)NC(Cc2cccc(Br)c2)C1=O (centres undefined) | 500 mg/kg | 30 mg/kg | ~100 mg/kg | –
N#CCCN1C(=O)NC(Cc2cccc(C(F)(F)F)c2)C1=O (centres undefined) | – | > 50 mg/kg | – | –
O=C1NC(Cc2cccc(C(F)(F)F)c2)C(=O)N1CCBr (centres undefined) | – | > 50 mg/kg | – | –
O=C1NC(=O)/C(=C\c2cccc(Br)c2)N1 | > 500 mg/kg | > 50 mg/kg | > 200 mg/kg | –
COc1ccc(OC)c(CC2(C)NC(=O)NC2=O)c1 (centres undefined) | > 800 mg/kg | > 50 mg/kg | – | –
CC1(Cc2ccc3ccccc3c2)NC(=O)NC1=O (centres undefined) | – | > 50 mg/kg | – | –
O=C1NC(=O)C(Cc2cccc(Br)c2)N1 (centres undefined) | – | > 50 mg/kg | > 200 mg/kg | –
CCCC(CCC)C(=O)O [VALPROIC ACID] | – | – | > 500 mg/kg | ED50 [4]: 415 mg/kg; LD50 [5]: 838 mg/kg; ED50 [6]: 260 mg/kg; LD50 [7]: 1530 mg/kg; Duration of action [8]: ~5 h; LD50 [9]: 1040 mg/kg; ED50 [10]: 94.8 mg/kg
CCOC(=O)CN1C(=O)NC(Cc2cccc(C(F)(F)F)c2)C1=O (centres undefined) | 500 mg/kg | > 50 mg/kg | > 100 mg/kg | –
O=C1NC(=O)C(c2ccccc2)(c2ccccc2)N1 [PHENYTOIN] | 100 mg/kg | 9.6 mg/kg | – | ED50 [11]: 135 mg/kg; ED50 [12]: 50 mg/kg; ED50 [6]: 8.5 mg/kg; Tolerance [13]: Active; Duration of action [14]: 4 h; LD50 [15]: 280 mg/kg; ED50 [16]: inactive; LD50 [17]: > 1000 mg/kg; ED50 [18]: 82 mg/kg
O=C1NC(Cc2cccc(C(F)(F)F)c2)C(=O)N1CCO (centres undefined) | – | 45 mg/kg | 100 mg/kg | –
CN1C(=O)NC(Cc2cccc(C(F)(F)F)c2)C1=O (centres undefined) | 350 mg/kg | > 50 mg/kg | > 100 mg/kg | –
COc1ccc(CC2(C)NC(=O)NC2=O)c(OC)c1 (centres undefined) | > 600 mg/kg | > 50 mg/kg | – | –
COc1ccc(/C=C2/NC(=O)NC2=O)cc1OC | > 500 mg/kg | > 200 mg/kg | > 50 mg/kg | –
COc1ccc(OC)c(/C=C2/NC(=O)NC2=O)c1 | > 500 mg/kg | > 50 mg/kg | > 200 mg/kg | –
COc1ccc(CC2NC(=O)NC2=O)cc1OC (centres undefined) | – | > 50 mg/kg | > 200 mg/kg | –
O=C1NC(=O)C(Cc2cccc(C(F)(F)F)c2)N1 (centres undefined) | 350 mg/kg | 23 mg/kg | – | ED50 [4]: 65 mg/kg; ED50 [6]: 70 mg/kg; Duration of action [19]: 4 h; LD50 [15]: 410 mg/kg; ED50 [20]: 17.5 mg/kg; ED50 [3]: ~100 mg/kg; ED50 [18]: 160 mg/kg
O=C1NC(=O)/C(=C\c2cccc(Cl)c2)N1 | – | ~50 mg/kg | > 200 mg/kg | –
O=C1NC(=O)C(c2ccccc2)(c2cccc(C(F)(F)F)c2)N1 (centres undefined) | > 100 mg/kg | > 50 mg/kg | > 200 mg/kg | –
CC1(Cc2cccc(C(F)(F)F)c2)NC(=O)NC1=O (centres undefined) | – | > 50 mg/kg | – | –
COc1ccc(CC2(C)NC(=O)NC2=O)cc1OC (centres undefined) | > 500 mg/kg | > 50 mg/kg | > 200 mg/kg | –

Source: ChEMBL document CHEMBL1121819, “Potential anticonvulsants. 1. 5-Benzylhydantoins” (J Med Chem, 1981)
